These results are taken from ChEMBL document CHEMBL1129065, “Longimicins A-D: novel bioactive acetogenins from Asimina longifolia (annonaceae) and structure-activity relationships of asimicin type of annonaceous acetogenins” (1996).

Broadly, the LC50 is the concentration that kills 50% of the test population.

What all share (assay type): functional
In one experiment the test system is A549. Briefly: Cytotoxicity concentration against human lung carcinoma A-549 cell line. Conditions: read-out: ED50 (the source's name). The essentials:
(§1)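 7-day MTT cytotoxicity assay in human tumor cells, run at the Purdue Cancer Center cell culture lab under standard protocols. Samples serially diluted and each concentration tested in duplicate. ED50 calculated from the averaged values per concentration. Adriamycin included as positive control in every experiment.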

For the next experiment, the system named is MCF7. Put plainly: Cytotoxicity concentration against human breast carcinoma MCF-7 cell line. Conditions: read-out: ED50 (the source's name). The essentials:
as §1

The test system of a further experiment is Artemia. Put plainly: Lethal concentration required against bioactivity using brine shrimp lethality test.
The next experiment relates to Culicidae. Put plainly: Lethal concentration required against bioactivity using yellow fever mosquito larvae assay.
For a further experiment, the system named is HT-29. Briefly: Cytotoxicity concentration against human colon […] HT-29 cell line. Particulars: read-out: ED50 (the source's name). The gist of the method: as §1
The test system of another experiment is PC-3. Briefly: Cytotoxicity concentration against human prostate […] PC-3 cell line. Particulars: read-out: ED50 (the source's name). The gist of the method:
as §1

The next experiment concerns MIA PaCa-2. Put plainly: Cytotoxicity concentration against human pancreatic carcinoma PaCa-2 cell line. Conditions: read-out: ED50 (the source's name). The gist of the method: as §1
In the next experiment the test system is A498. Put plainly: Cytotoxicity concentration against human kidney carcinoma A-498 cell line. Particulars: read-out: ED50 (the source's name). The essentials:
as §1

Values after ≈ are worked out from the molar mass of the structure shown.

Take `CCCCCCCCCCC(O)C1CCC(C2CCC(C(O)CCCCCCCC[C@H](O)CC3=C[C@@H](C)OC3=O)O2)O1` (stereo partly specified) [ASIMICIN]: the EC50 was 0.00843 µg/mL (≈ 0.0142 µM) in the experiment with A549 and 0.852 µg/mL (≈ 1.43 µM) in the experiment with MCF7. The LC50 in the experiment with Artemia came out at 0.026 µg/mL (≈ 0.0437 µM); in the experiment on Culicidae it was 3.04 µg/mL (≈ 5.11 µM).
In the case of `CCCCCCCCCC[C@@H](O)[C@H]1CC[C@H]([C@H]2CC[C@H]([C@H](O)CCCCCCCC[C@@H](O)CC3=C[C@H](C)OC3=O)O2)O1` [PARVIFLORIN], the EC50 was determined as 0.549 µg/mL (≈ 0.923 µM) with HT-29 and 1.72 µg/mL (≈ 2.89 µM) with MCF7. In addition, the median lethal concentration (LC50) with Artemia was found to be 0.088 µg/mL (≈ 0.148 µM).
As to `CCCCCCCCCCCC[C@@H](O)[C@H]1CC[C@H]([C@H]2CC[C@H]([C@H](O)CCCCCC[C@@H](O)CC3=C[C@H](C)OC3=O)O2)O1`, the EC50 worked out at 2.2 µg/mL (≈ 3.7 µM) in the experiment with PC-3; 0.00332 µg/mL (≈ 0.00558 µM) with HT-29; 0.143 µg/mL (≈ 0.24 µM) in the experiment with A549; 0.0154 µg/mL (≈ 0.0259 µM) in the experiment on MCF7; 0.0792 µg/mL (≈ 0.133 µM) in the experiment on MIA PaCa-2; 0.064 µg/mL (≈ 0.108 µM) in the experiment with A498. For the same compound, the median lethal concentration (LC50) was 7.34 µg/mL (≈ 12.3 µM) in the experiment with Artemia and 30.4 µg/mL (≈ 51.1 µM) in the experiment with Culicidae.
Take `COc1cccc2c1C(=O)c1c(O)c3c(c(O)c1C2=O)C[C@@](O)(C(=O)CO)C[C@@H]3O[C@H]1C[C@H](N)[C@H](O)[C@H](C)O1` [DOXORUBICIN]: the EC50 in the experiment on PC-3 amounted to 0.287 µg/mL (≈ 0.528 µM); in the experiment on HT-29, 0.0494 µg/mL (≈ 0.0909 µM); in the experiment on A549, 0.0262 µg/mL (≈ 0.0482 µM); with MCF7 it was 0.194 µg/mL (≈ 0.357 µM); with MIA PaCa-2 it was 0.034 µg/mL (≈ 0.0626 µM); with A498, 0.0663 µg/mL (≈ 0.122 µM). In the experiment with Artemia, the 50% lethal concentration (LC50) was 0.26 µg/mL (≈ 0.478 µM).
`CCCCCCCCCCCC[C@@H](O)[C@H]1CC[C@H]([C@H]2CC[C@H]([C@H](O)CC[C@H](O)CCCCCCCC3=C[C@H](C)OC3=O)O2)O1`: the EC50 in the experiment on PC-3 was 0.000242 µg/mL (≈ 0.000388 µM); in the experiment on HT-29 it was 0.0116 µg/mL (≈ 0.0186 µM); in the experiment on A549, 0.000493 µg/mL (≈ 0.000791 µM); in the experiment on MCF7, 0.215 µg/mL (≈ 0.345 µM); with A498, 0.0353 µg/mL (≈ 0.0567 µM). Besides, the results for the 50% lethal concentration (LC50) in the experiment on Artemia and in the experiment with Culicidae were 4.58 µg/mL (≈ 7.35 µM) and 8.29 µg/mL (≈ 13.3 µM), respectively.
Turning to `CCCCCCCCCCCCCC[C@@H](O)[C@H]1CC[C@H]([C@H]2CC[C@H]([C@H](O)CCCC[C@@H](O)CC3=C[C@H](C)OC3=O)O2)O1`, the EC50 with PC-3 stood at 2.96 µg/mL (≈ 4.98 µM); in the experiment on HT-29 it was 1 µg/mL (≈ 1.68 µM); in the experiment on A549, 0.455 µg/mL (≈ 0.765 µM); in the experiment on MCF7, 0.088 µg/mL (≈ 0.148 µM); in the experiment with MIA PaCa-2, 1.09 µg/mL (≈ 1.83 µM); in the experiment on A498, 0.127 µg/mL (≈ 0.213 µM). The values for the LC50 with Artemia and in the experiment with Culicidae were 9.42 µg/mL (≈ 15.8 µM) and 75.7 µg/mL (≈ 127 µM), respectively.
Regarding `CCCCCCCCCCCCCC[C@@H](O)[C@H]1CC[C@H]([C@H]2CC[C@H]([C@H](O)CCCCCC[C@@H](O)CC3=C[C@H](C)OC3=O)O2)O1`, the EC50 in the experiment on PC-3 came out at 0.0701 µg/mL (≈ 0.113 µM); in the experiment with HT-29, 0.525 µg/mL (≈ 0.843 µM); with A549, 0.295 µg/mL (≈ 0.474 µM); with MCF7, 0.889 µg/mL (≈ 1.43 µM); in the experiment with MIA PaCa-2 it was 0.0173 µg/mL (≈ 0.0278 µM); in the experiment on A498, 0.544 µg/mL (≈ 0.873 µM). The figures for the LC50 with Artemia and in the experiment on Culicidae were 18.7 µg/mL (≈ 30 µM) and 141 µg/mL (≈ 226 µM), respectively.
`CCCCCCC[C@H]1CC[C@H](CCCC[C@@H](O)[C@H]2CC[C@H](CCC[C@H](O)[C@@H](O)CCCCCCCC3=C[C@H](C)OC3=O)O2)O1` [ASIMIN] yielded an LC50 with Artemia of 0.0046 µg/mL (≈ 0.00738 µM).
